# Experimental data reported in paper PMC5598375 (Toxicology Reports, 2014).
# Entries after “also recorded” stand apart in the source; their conditions may differ.
# How the values were obtained:
# [1] = test system: 48 h-old mwh +/+ flr^3 larvae; test: Wing spot test, PP-IX pretreatment then 20 Gy gamma rays; assay type: in vivo, Drosophila melanogaster; settings: for Large single spots (>cells) per wing / Large single spots (>cells), number of spots / Small single spots (1-2 cells) per wing / Small single spots (1-2 cells), number of spots / Total spots per wing / Total spots, number of spots / Twin spots per wing / Twin spots, number of spots: 80 wings; for Small single spots (1-2 cells), statistical diagnosis / Total spots, statistical diagnosis: m = 2
# Summary of the method: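 48 h-old mwh/flr3 larvae were pretreated 24 h in the dark on filter paper with PP-IX (0, 0.69, 6.9, 69 mM in 5% sucrose). Each group was then split: one half received 20 Gy from a Co-60 source (dose rate up to 1259.44 Gy/h), the other stayed unirradiated. Larvae were reared on hydrated instant medium to eclosion. Wing spots were scored by SMART and analysed by Frei–Würgler statistics, m multiplication factor.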
# 48 h-larvae mwh+/+flr^3 = test: Wing spot test; assay type: in vivo, Drosophila melanogaster; settings: CrO3 0.025–2.5 mM
# [2] = test system: 48 h-larvae mwh +/+ flr^3; test: Wing spot test; assay type: in vivo, Drosophila melanogaster; settings: for Total spots, statistical diagnosis / Small single spots (1-2 cells), statistical diagnosis: m = 2; for Total spots, statistical diagnosis / Large single spots (>cells), statistical diagnosis / Small single spots (1-2 cells), statistical diagnosis: vs negative control; for Large single spots (>cells), statistical diagnosis: m = 5
# Summary of the method: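 Crosses: mwh/mwh females × flr3/TM3,Bds males mated 2 h, eggs laid over 2 h. 48 h larvae were collected on 20% sucrose, washed in 24 ± 1 °C water, held 24 h in the dark on filter paper with PP-IX (0–69 mM in 5% sucrose), then fed CrO3 (0.025–2.5 mM) in instant medium, in triplicate. Non-Ser wings were scored at 40× for small (1–2 cells), large and twin spots. Frei–Würgler one-sided test, α=β=0.05, m multiplication factor.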
# [3] = test system: somatic cells of Drosophila; settings: PP-IX 69 mM, 24 h after administration, with 0.5 mM N-nitroso-N-ethylurea (ENU); cited from earlier work
# rats of the CF1 strain = settings: cited from earlier work
# Drosophila strain = settings: chronic treatment, cited from earlier work
# [4] = test system: 48 h-old mwh+/+flr^3 larvae; test: Toxicity test; assay type: in vivo, Drosophila melanogaster; settings: for % of non-viable larvae / No. of viable larvae ± SEM: 500 larvae
# [5] = PP-IX 0.69 mM 24 h pretreatment + 20 Gy gamma rays
# [6] = PP-IX 0.69 mM + 20 Gy gamma rays
# [7] = PP-IX 6.9 mM 24 h pretreatment + 20 Gy gamma rays
# [8] = PP-IX 6.9 mM + 20 Gy gamma rays
# [9] = PP-IX 69 mM 24 h pretreatment + 20 Gy gamma rays
# [10] = PP-IX 69 mM + 20 Gy gamma rays, m = 5
# [11] = PP-IX 0.69 mM 24 h pretreatment alone, 120 wings
# [12] = PP-IX 6.9 mM 24 h pretreatment alone, 120 wings
# [13] = PP-IX 69 mM 24 h pretreatment alone, 160 wings
compound,measurement,setting,value
"C=CC1=C(C)c2cc3[nH]c(cc4nc(cc5[nH]c(cc1n2)c(C)c5CCC(=O)O)C(CCC(=O)O)=C4C)c(C)c3C=C [PP-IX, Protoporphyrin-IX]",Large single spots (>cells) per wing,[1]; [5],1.16 spots per wing
same,"Large single spots (>cells), number of spots",[1]; [5],93
same,Small single spots (1-2 cells) per wing,[1]; [5],0.82 spots per wing
same,"Small single spots (1-2 cells), number of spots",[1]; [5],66
same,Total spots per wing,[1]; [5],2.07 spots per wing
same,"Total spots, number of spots",[1]; [5],166
same,Twin spots per wing,[1]; [5],0.08 spots per wing
same,"Twin spots, number of spots",[1]; [5],7
same,"Small single spots (1-2 cells), statistical diagnosis",[1]; [6],−
same,"Total spots, statistical diagnosis",[1]; [6],−
same,"Twin spots, statistical diagnosis","[1]; PP-IX 0.69 mM + 20 Gy gamma rays, m = 5",−
same,Large single spots (>cells) per wing,[1]; [7],1.84 spots per wing
same,"Large single spots (>cells), number of spots",[1]; [7],147
same,Small single spots (1-2 cells) per wing,[1]; [7],0.69 spots per wing
same,"Small single spots (1-2 cells), number of spots",[1]; [7],55
same,Total spots per wing,[1]; [7],2.67 spots per wing
same,"Total spots, number of spots",[1]; [7],214
same,Twin spots per wing,[1]; [7],0.15 spots per wing
same,"Twin spots, number of spots",[1]; [7],12
same,"Small single spots (1-2 cells), statistical diagnosis",[1]; [8],−
same,"Total spots, statistical diagnosis",[1]; [8],−
same,"Twin spots, statistical diagnosis","[1]; PP-IX 6.9 mM + 20 Gy gamma rays, m = 5",−
same,Large single spots (>cells) per wing,[1]; [9],1.52 spots per wing
same,"Large single spots (>cells), number of spots",[1]; [9],122
same,Small single spots (1-2 cells) per wing,[1]; [9],1.16 spots per wing
same,"Small single spots (1-2 cells), number of spots",[1]; [9],93
same,Total spots per wing,[1]; [9],2.76 spots per wing
same,"Total spots, number of spots",[1]; [9],221
same,Twin spots per wing,[1]; [9],0.07 spots per wing
same,"Twin spots, number of spots",[1]; [9],6
same,"Small single spots (1-2 cells), statistical diagnosis",[1]; PP-IX 69 mM + 20 Gy gamma rays,−
same,"Total spots, statistical diagnosis",[1]; PP-IX 69 mM + 20 Gy gamma rays,−
same,"Large single spots (>cells), statistical diagnosis",[1]; [10],−
same,"Twin spots, statistical diagnosis",[1]; [10],−
same,Effect on damage induced by gamma rays,"[1]; PP-IX all tested concentrations, 20 Gy",no effect; also recorded: Absence of an inhibitor effect
same,Effect on genetic damage induced by CrO3,48 h-larvae mwh+/+flr^3; PP-IX 0.69 mM,significant decrease of damage in four of the five concentrations of CrO3 tested; also recorded: significantly reduced the genetic damage induced by all CrO3 concentrations tested
same,Effect on genetic damage induced by CrO3,48 h-larvae mwh+/+flr^3; PP-IX 6.9 mM,significantly decreased the frequency of damage induced by 2 and 2.5 mM of the mutagen
same,Effect on genetic damage induced by CrO3,48 h-larvae mwh+/+flr^3; PP-IX 69 mM,only reduced the damage induced by 2.5 mM
same,Large single spots (>cells) per wing,[2]; [11],0.05 spots per wing
same,"Large single spots (>cells), number of spots",[2]; [11],6
same,Small single spots (1-2 cells) per wing,[2]; [11],0.33 spots per wing
same,"Small single spots (1-2 cells), number of spots",[2]; [11],40
same,Total spots per wing,[2]; [11],0.41 spots per wing
same,"Total spots, number of spots",[2]; [11],49
same,Twin spots per wing,[2]; [11],0.03 spots per wing
same,"Twin spots, number of spots",[2]; [11],3
same,"Total spots, statistical diagnosis",[2]; PP-IX 0.69 mM alone,−
same,"Large single spots (>cells), statistical diagnosis",[2]; PP-IX 0.69 mM alone,−
same,Large single spots (>cells) per wing,[2]; [12],0.05 spots per wing
same,"Large single spots (>cells), number of spots",[2]; [12],6
same,Small single spots (1-2 cells) per wing,[2]; [12],0.23 spots per wing
same,"Small single spots (1-2 cells), number of spots",[2]; [12],28
same,Total spots per wing,[2]; [12],0.28 spots per wing
same,"Total spots, number of spots",[2]; [12],34
same,Twin spots per wing,[2]; [12],0 spots per wing
same,"Twin spots, number of spots",[2]; [12],(0)
same,"Small single spots (1-2 cells), statistical diagnosis",[2]; PP-IX 6.9 mM alone,−
same,"Total spots, statistical diagnosis",[2]; PP-IX 6.9 mM alone,−
same,"Large single spots (>cells), statistical diagnosis",[2]; PP-IX 6.9 mM alone,−
same,Large single spots (>cells) per wing,[2]; [13],0.14 spots per wing
same,"Large single spots (>cells), number of spots",[2]; [13],23
same,Small single spots (1-2 cells) per wing,[2]; [13],0.51 spots per wing
same,"Small single spots (1-2 cells), number of spots",[2]; [13],81
same,Total spots per wing,[2]; [13],0.66 spots per wing
same,"Total spots, number of spots",[2]; [13],106
same,Twin spots per wing,[2]; [13],0.01 spots per wing
same,"Twin spots, number of spots",[2]; [13],2
same,Effect of PP-IX alone on basal mutation frequency,[2]; PP-IX 69 mM alone,doubled the basal mutation frequency
same,"Small single spots (1-2 cells), statistical diagnosis",[2]; PP-IX 69 mM alone,+
same,"Total spots, statistical diagnosis",[2]; PP-IX 69 mM alone,+
same,"Large single spots (>cells), statistical diagnosis",[2]; PP-IX 69 mM alone,−
same,Mutagenicity of PP-IX alone,"[2]; PP-IX 69 mM, damage comparable with 0.25 mM of CrO3",mutagenic
same,Induction of genetic damage by PP-IX alone,[2]; PP-IX 0.69 and 6.9 mM,did not induce genetic damage
same,Mutagenicity in combination with ENU,[3],mutagenic
same,Increase of catalase (CAT) activity,rats of the CF1 strain; after 2 h of administration,30%
same,Lipid peroxidation,rats of the CF1 strain,induced lipid peroxidation
same,Superoxide dismutase (SOD) enzyme,rats of the CF1 strain,increased 24 h after administration
same,"Half life, Sod deficient strain",Drosophila strain; Sod deficient strain,half life was reduced
same,"Lifespan, wild strain",Drosophila strain; wild Drosophila strain,prolong the lifespan
same,% of non-viable larvae,[4]; PP-IX 0.69 mM,21%
same,No. of viable larvae ± SEM,[4]; PP-IX 0.69 mM,394 ± 1.7
same,% of non-viable larvae,[4]; PP-IX 6.9 mM,11%
same,No. of viable larvae ± SEM,[4]; PP-IX 6.9 mM,447 ± 0.6
same,Reduction of toxicity compared to control,"[4]; PP-IX 6.9 mM, not significantly",5%
same,% of non-viable larvae,[4]; PP-IX 69 mM,26%
same,No. of viable larvae ± SEM,[4]; PP-IX 69 mM,368 ± 0.5
same,Toxicity compared to the control,"[4]; PP-IX 0.69, 6.9, 69 mM (three concentrations tested)",nontoxic; also recorded: not toxic
